From ChEMBL document CHEMBL3352115, “Discovery of APD334: Design of a Clinical Stage Functional Antagonist of the Sphingosine-1-phosphate-1 Receptor” (ACS Med Chem Lett, 2014)
Active and inactive are the calls of the source. The rule behind the calls is not given here.

Key:
[1] = biological target: T1, Sphingosine 1-phosphate receptor 1 (Homo sapiens, UniProt P21453); assay: Agonist activity at human S1P1 receptor assessed as cAMP accumulation by HTRF assay relative to S1P; format: functional
Summary of the method: (§1)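 HTRF cyclase (cAMP) functional assay at S1P1 of each species; EC50 taken as mean of three or more replicates; efficacy given as % agonism relative to S1P.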

[2] = biological target: T1, Sphingosine 1-phosphate receptor 1; assay: Agonist activity at human S1P1 receptor assessed as cAMP accumulation by HTRF assay; format: functional; summary of the method: as §1
[3] = Half life in rat liver microsomes; format: ADME
Summary of the method: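 Stability on incubation with liver microsomes of each species; half-life reported.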

[4] = test system: Rattus norvegicus; assay: Induction of body weight regain in Lewis rat collagen-induced arthritis model at 1 mg/kg, po qd measured on day 17 (reference value: 160.3 +/- 2.3 g); format: functional
[5] = test system: Rattus norvegicus; assay: Reduction in ankle diameter in Lewis rat collagen-induced arthritis model at 1 mg/kg, po qd measured on day 17 (reference value: +/- inches); format: functional
Summary of the method: (§2)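 Female Lewis rats with collagen-induced arthritis, prophylactic daily oral dosing; ankle diameter (inches) and body weight recorded at day 17 end point; mean ± SEM.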

[6] = test system: Mus musculus; assay: Reduction in disease severity in C57Bl/6 mouse experimental autoimmune encephalomyelitis model of multiple sclerosis at 1 mg/kg dosed once daily beginning on day 18 and continued to day 37; format: functional, organism-based; design: dose 1 mg/kg
Summary of the method: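 Female C57Bl/6 mice with MOG35–55-induced EAE; once-daily treatment started day 18 after severe disease onset and continued to day 37; vehicle 0.5% methylcellulose; clinical scoring.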

[7] = Activation of Inward rectifier potassium channel in human atrial myocytes; format: cell-based; settings: Cardiac atrium
Summary of the method: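 In vitro activation of the inward-rectifying potassium channel (IKACh) in human atrial myocytes, run alongside S1P as reference agonist; potency expressed as EC50.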

[8] = test system: Rattus norvegicus; assay: Induction of body weight regain in Lewis rat collagen-induced arthritis model at 0.075 mg/kg, po qd measured on day 17 (reference value: 160.3 +/- 2.3 g); format: functional
[9] = test system: Rattus norvegicus; assay: Reduction in ankle diameter in Lewis rat collagen-induced arthritis model at 0.075 mg/kg, po qd measured on day 17 (reference value: +/- inches); format: functional; summary of the method: as §2

T1 sequence (P21453 whole entry): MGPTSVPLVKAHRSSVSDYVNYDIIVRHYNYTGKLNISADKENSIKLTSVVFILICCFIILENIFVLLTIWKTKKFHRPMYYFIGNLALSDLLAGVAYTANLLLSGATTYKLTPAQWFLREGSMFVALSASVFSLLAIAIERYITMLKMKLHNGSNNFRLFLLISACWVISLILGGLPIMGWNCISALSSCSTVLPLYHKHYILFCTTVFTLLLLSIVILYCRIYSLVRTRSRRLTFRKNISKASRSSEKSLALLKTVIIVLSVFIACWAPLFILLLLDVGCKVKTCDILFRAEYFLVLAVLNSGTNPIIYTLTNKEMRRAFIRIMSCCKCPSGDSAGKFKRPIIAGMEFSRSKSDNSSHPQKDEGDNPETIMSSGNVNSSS

Emax [1] [%]	EC50 [2] [nM]	SMILES	further results
96	0.077	O=C(O)CC1CCc2c1[nH]c1ccc(OCc3ccc(C4CCCCC4)c(C(F)(F)F)c3)cc21 (racemic)	–
109	1.7	N#Cc1cc(COc2ccc3[nH]c4c(c3c2)CCC4CC(=O)O)ccc1OC(F)(F)F (racemic)	–
–	–	CCCCCCCCc1ccc(CCC(N)(CO)CO)cc1 [FINGOLIMOD]	Activity [4]: 181.9 g; Activity [5]: 0.2694 inches; Activity [6]: Active
111	4.58	O=C(O)CC1CCc2c1[nH]c1ccc(OCc3ccc(CC4CCCCC4)c(C(F)(F)F)c3)cc21 (racemic)	–
90	–	N#Cc1cc(COc2ccc3[nH]c4c(c3c2)CCC4CC(=O)O)cc(OC(F)(F)F)c1 (racemic)	–
118	3.68	O=C(O)CC1CCc2c1[nH]c1ccc(OCc3ccc(C4CC4)c(C(F)(F)F)c3)cc21 (racemic)	–
117	159	O=C(O)CC1CCc2c1[nH]c1ccc(OCc3ccc(Cl)c(C(F)(F)F)c3)cc21 (racemic)	–
136	120	COc1ccc(COc2ccc3[nH]c4c(c3c2)CCC4CC(=O)O)cc1C#N (racemic)	–
112	55.8	CC(C)(C)Cc1ccc(COc2ccc3[nH]c4c(c3c2)CCC4CC(=O)O)cc1C(F)(F)F (racemic)	–
104	141	N#Cc1ccc(COc2ccc3[nH]c4c(c3c2)CCC4CC(=O)O)cc1C(F)(F)F (racemic)	–
98	–	O=C(O)CC1CCc2c1[nH]c1ccc(OCc3cc(C(F)(F)F)cc(C(F)(F)F)c3)cc21 (racemic)	–
107	0.49	CCCc1ccc(COc2ccc3[nH]c4c(c3c2)CCC4CC(=O)O)cc1C(F)(F)F (racemic)	–
103	0.44	CC(C)Cc1ccc(COc2ccc3[nH]c4c(c3c2)CCC4CC(=O)O)cc1C(F)(F)F (racemic)	–
109	0.45	O=C(O)CC1CCc2c1[nH]c1ccc(OCc3ccc(C4CCC4)c(C(F)(F)F)c3)cc21 (racemic)	–
98	0.087	N#Cc1cc(COc2ccc3[nH]c4c(c3c2)CCC4CC(=O)O)ccc1C1CCCCC1 (racemic)	–
–	–	CN(Cc1cnc2nc(N)nc(N)c2n1)c1ccc(C(=O)N[C@@H](CCC(=O)O)C(=O)O)cc1 [METHOTREXATE]	Activity [8]: 181.7 g; Activity [9]: 0.2795 inches

SMILES	Emax [1] [%]	EC50 [2] [nM]	further results
O=C(O)C[C@@H]1CCc2c1[nH]c1ccc(OCc3ccc(C4CCCC4)c(C(F)(F)F)c3)cc21	103	0.09	half-life [3]: 9 min
CCCCCCCCCCCCC/C=C/[C@@H](O)[C@@H](N)COP(=O)(O)O	–	0.062	EC50 [7]: 2.1 nM
O=C(O)CC1CCc2c1[nH]c1ccc(OCc3ccc(C4CCCC4)c(C(F)(F)F)c3)cc21 (racemic)	104	0.073	–
